Screening data as filed in PubChem.
An excerpt weighted towards active compounds, which were near 2.2% of everything screened.
p97 inhibitor: inhibitors of human p97 ATPase. inhibition, % at 8 µM. hit rate 0.42% among 220,000. AID 1481. P55072. recombinant p97 ATPase, Kinase-Glo ATP luminescence, 3 h; in the data active = inhibition above about 15%;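 note: 0% = DMSO vehicle and 100% = wells lacking enzyme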
Biofilm kill mix: mixtures killing C. albicans biofilm; C. albicans biofilm persisters + clotrimazole, fluorescence viability; primary screen in compound mixtures of four per well; inhibition, % at 7.6 µM; hit rate 0.02% among 120,000;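 active = inhibition above 30.3% in the primary screen of four-compound pools, then above 30% when the compound was retested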;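 note: compounds exposed to preformed 24 h biofilms for 48 h; 0% = untreated biofilm control and 100% = clotrimazole plus chlorhexidine kill blank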
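System: C. albicans CAF4-2 wild-type biofilms; Medium: RPMI/MOPS medium, pH 7.0; Reagent: Clotrimazole, 50 µg/mL; Times: biofilm formation 24 h, compound exposure 48 h, 37 °C; Detection: 2-h Alamar Blue fluorescence, 535/590 nm excitation/emission; Evaluation: percent inhibition of biofilm viability.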
Hck-Nef inh: blocks Nef-activated human Hck kinase; hit rate 0.68% among 220,000; inhibition, % at 20 µM; Recombinant Hck-YEEI plus Nef, Z-Lyte FRET kinase assay;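 active = Hck-Nef kinase inhibition above about 50%, limit read from the data; inactive = inhibition below that limit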;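 note: 0% = DMSO with Hck plus Nef and 100% = Hck alone without Nef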
Target sequence (P08631 whole entry, looked up): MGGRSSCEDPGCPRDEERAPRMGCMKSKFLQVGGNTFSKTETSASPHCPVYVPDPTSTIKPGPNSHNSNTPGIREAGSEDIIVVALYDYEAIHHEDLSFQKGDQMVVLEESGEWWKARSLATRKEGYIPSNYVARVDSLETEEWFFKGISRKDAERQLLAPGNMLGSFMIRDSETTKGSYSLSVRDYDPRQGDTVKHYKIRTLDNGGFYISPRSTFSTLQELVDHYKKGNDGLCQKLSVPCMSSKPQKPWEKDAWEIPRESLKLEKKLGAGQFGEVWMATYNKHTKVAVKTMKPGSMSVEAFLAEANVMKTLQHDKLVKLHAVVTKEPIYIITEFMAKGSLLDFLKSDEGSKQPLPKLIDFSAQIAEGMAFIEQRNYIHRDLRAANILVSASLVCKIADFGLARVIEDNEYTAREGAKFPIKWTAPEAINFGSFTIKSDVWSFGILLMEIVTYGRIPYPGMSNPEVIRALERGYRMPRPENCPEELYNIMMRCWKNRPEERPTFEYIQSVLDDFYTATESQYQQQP
14-3-3 Bad inh: disrupts binding of bovine 14-3-3 zeta to phospho-Bad peptide | P63103 | hit rate 0.71% among 220,000 | inhibition, % at 21.7 µM | TR-FRET 14-3-3zeta/Dy647-pBad peptide displacement, 1 h;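 active = inhibition above about 70%, limit read from the data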;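 note: 0% = full 14-3-3 plus peptide FRET controls and 100% = background without 14-3-3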
eIF4E 4G PPI: inhibitors of eIF4E and eIF4G interaction in translation initiation | TR-FRET eIF4E-eIF4GI(517-606) binding, 2 h | inhibition, % at 21.7 µM | hit rate 0.37% among 220,000 | AID 782;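 active = inhibition above about 30%, limit read from the data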;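 note: 0% = full FRET control wells and 100% = background wells lacking eIF4GI fragment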
PERK inhibitor: human PERK inhibition, primary cell-based screen. Q9NZJ5. hit rate 0.17% among 220,000. AID 1416. inhibition, % at 5.6 µM. CHO PERK-DD fusion, SEAP luminescence translation reporter;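 active = inhibition above the mean inhibition of all tested compounds plus 3 SD, set separately per screening campaign, cut at about 2.9% in these data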;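 note: PERK kinase domain activated by AP20187 dimerizer at 100 nM; 0% = DMSO with dimerizer and 100% = rapamycin at 8.4 µM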
* = called active by the depositor; [ ] = remark or other dose.

Results for CC1Oc2cc3c(-c4c(O)cc(O)c5c(O)c6c(cc45)OC(C)C(C)C6=O)c(O)cc(O)c3c(O)c2C(=O)C1C (configuration not stated) ?
p97 inhibitor: 8; Biofilm kill mix: 11; Hck-Nef inh: 49; 14-3-3 Bad inh: 25; eIF4E 4G PPI: 56*; PERK inhibitor: 0

How did CCN(CC)c1ccc(C=C2C(=O)NC(=S)NC2=O)cc1 do in these assays?
p97 inhibitor: 6; Biofilm kill mix: 18; Hck-Nef inh: 9; 14-3-3 Bad inh: 4; eIF4E 4G PPI: 9; PERK inhibitor: -1

How did CN1CCN(C(=O)COc2ccc(S(=O)(=O)NCc3ccccc3)cc2Cl)CC1 do in these assays?
p97 inhibitor: 1; Hck-Nef inh: 0; 14-3-3 Bad inh: 75*; eIF4E 4G PPI: 6; PERK inhibitor: 0

Results for O=C(N/N=C/c1c(O)n(Cc2ccc(F)cc2)c(=O)[nH]c1=O)c1ccccc1 ?
p97 inhibitor: 7; Biofilm kill mix: 18; Hck-Nef inh: 7; 14-3-3 Bad inh: -8; eIF4E 4G PPI: -2; PERK inhibitor: 1

Results for O=C(COc1ccc(Cl)cc1)N(c1ccc(Cl)cc1)C1CN2CCC1CC2 (configuration not stated) ?
p97 inhibitor: 3; Biofilm kill mix: 13; Hck-Nef inh: 21; 14-3-3 Bad inh: -1; eIF4E 4G PPI: -5; PERK inhibitor: -1

What do the screens show for `COc1ccc(CC2C(=O)NC(=O)N(c3ccccc3)C2=O)c(OC)c1` (configuration not stated)?
p97 inhibitor: 0; Hck-Nef inh: 2; 14-3-3 Bad inh: 3; eIF4E 4G PPI: 69*[fluorescence artefact?]; PERK inhibitor: 1

Results for Cc1ccc(CN(Cc2ccccc2)C(=S)NCC(=O)N2CCC3(CC2)OCCO3)o1 ?
p97 inhibitor: -4; Biofilm kill mix: 13; Hck-Nef inh: 10; 14-3-3 Bad inh: -5; eIF4E 4G PPI: 80*; PERK inhibitor: -1

What do the screens show for `CN1C(=O)N(C)C(=O)C2(Cc3cc(N)ccc3N3CCN(c4ccccc4F)CC32)C1=O` (configuration not stated)?
p97 inhibitor: 8; Hck-Nef inh: 9; 14-3-3 Bad inh: 82*; eIF4E 4G PPI: 10; PERK inhibitor: 1

Results for CCCCOc1ccc(CN2CCN(CC)CC2)cc1 ?
p97 inhibitor: 3; Hck-Nef inh: -16; 14-3-3 Bad inh: 86*; eIF4E 4G PPI: 6; PERK inhibitor: -1

What do the screens show for `Cc1ccc(-n2c(O)c(C=Nc3ccc(Br)cn3)c(=O)[nH]c2=O)cc1`?
p97 inhibitor: 1; Biofilm kill mix: 26; Hck-Nef inh: 23; 14-3-3 Bad inh: -3; eIF4E 4G PPI: 1; PERK inhibitor: 1

How did Cc1ccccc1NC(=O)NCCN1CC1 do in these assays?
p97 inhibitor: -1; Biofilm kill mix: -2; Hck-Nef inh: 11; 14-3-3 Bad inh: 7; eIF4E 4G PPI: -1; PERK inhibitor: 0

How did Cc1cc(S(=O)(=O)NCC(C)C)ccc1OCC(=O)N1CCN(Cc2ccccc2)CC1 do in these assays?
p97 inhibitor: -8; Hck-Nef inh: 1; 14-3-3 Bad inh: -4; eIF4E 4G PPI: -8; PERK inhibitor: -1

What do the screens show for `C[N+]1(C)C2CCC1CC(OC(=O)c1ccco1)C2` (configuration not stated)?
p97 inhibitor: 6; Biofilm kill mix: 13; Hck-Nef inh: 15; 14-3-3 Bad inh: 3; eIF4E 4G PPI: 0; PERK inhibitor: 3.3*

How did CCN1C(=O)/C(=C\c2ccc([N+](=O)[O-])s2)C(=O)NC1=S do in these assays?
p97 inhibitor: 5; Biofilm kill mix: 14; Hck-Nef inh: 89*; 14-3-3 Bad inh: 94*; eIF4E 4G PPI: 24; PERK inhibitor: 2

How did COc1cc(/C=C2\C(=O)NC(=O)N(c3ccccc3)C2=O)cc(OC)c1O do in these assays?
p97 inhibitor: 5; Hck-Nef inh: 1; 14-3-3 Bad inh: 38; eIF4E 4G PPI: 18; PERK inhibitor: 0

Results for CC(C)CN(CC(C)C)c1ccc(C=C2C(=O)NC(=S)NC2=O)cc1[N+](=O)[O-] ?
p97 inhibitor: 3; Hck-Nef inh: 2; 14-3-3 Bad inh: 65; eIF4E 4G PPI: 62*[fluorescence artefact?]; PERK inhibitor: 2

How did Cc1ccc(-n2cc(CNC(C)Cc3cnccn3)c(-c3cccc(C)c3)n2)cc1 (configuration not stated) do in these assays?
p97 inhibitor: -2; Biofilm kill mix: 12; Hck-Nef inh: -1; 14-3-3 Bad inh: -7; eIF4E 4G PPI: 0; PERK inhibitor: 1

How did CN(C)c1ccc2c(c1)N=C(c1ccco1)OP2(=S)N1CCOCC1 (configuration not stated) do in these assays?
p97 inhibitor: 1; Hck-Nef inh: -1; 14-3-3 Bad inh: 26; eIF4E 4G PPI: 41*; PERK inhibitor: 2

Results for O=C(Cc1ccccc1)N1CCN(CC2CC=CCC2)CC1 (configuration not stated) ?
p97 inhibitor: 0; Hck-Nef inh: 15; 14-3-3 Bad inh: 77*; eIF4E 4G PPI: 11; PERK inhibitor: 0

What do the screens show for `COc1ccccc1[As](=O)(O)CC(O)COc1ccc(Cl)cc1Cl` (configuration not stated)?
p97 inhibitor: 6; Biofilm kill mix: 18; Hck-Nef inh: 22; 14-3-3 Bad inh: 0; eIF4E 4G PPI: -8; PERK inhibitor: 1

How did CN1CCN2c3ccc(N)cc3CC3(C(=O)NC(=O)NC3=O)C2C1 (configuration not stated) do in these assays?
p97 inhibitor: -4; Biofilm kill mix: 22; Hck-Nef inh: 15; 14-3-3 Bad inh: 96*; eIF4E 4G PPI: 93*; PERK inhibitor: 0

What do the screens show for `CC(N)C(=O)c1ccco1` (configuration not stated)?
p97 inhibitor: 3; Hck-Nef inh: 1; 14-3-3 Bad inh: -4; eIF4E 4G PPI: 1; PERK inhibitor: 0

Results for COc1cc(/C=C2\C(=O)NC(=O)N(c3ccccc3)C2=O)c([N+](=O)[O-])cc1OC ?
p97 inhibitor: 6; Biofilm kill mix: 5; Hck-Nef inh: 33; 14-3-3 Bad inh: -3; eIF4E 4G PPI: 4; PERK inhibitor: 3.0*

What do the screens show for `O=C(Cn1ccc2ccccc2c1=O)NCC(=O)N1CCC2(CC1)OCCO2`?
p97 inhibitor: 3; Biofilm kill mix: 6; Hck-Nef inh: 24; 14-3-3 Bad inh: 0; eIF4E 4G PPI: 6; PERK inhibitor: -1

How did O=C(O)CCC(=O)NCCC1=c2ccccc2=N/C1=C\c1c(O)n(Cc2ccc(F)cc2)c(=S)[nH]c1=O do in these assays?
p97 inhibitor: 4; Biofilm kill mix: 12; Hck-Nef inh: 22; 14-3-3 Bad inh: 75*; eIF4E 4G PPI: 60*; PERK inhibitor: 1

Results for CN(C)/C=C1/C(=O)NC(=O)N(CCNc2ncc(C(F)(F)F)cc2Cl)C1=O ?
p97 inhibitor: 2; Biofilm kill mix: 11; Hck-Nef inh: 154*; 14-3-3 Bad inh: 1; eIF4E 4G PPI: 1; PERK inhibitor: 1
